In PMC4919474 (EBioMedicine, 2016):

System: Drosophila S3 cells
Assay: qHTS of OA-induced lipid droplet storage in S3 cells
Assay type: cell-based
Conditions: Drosophila melanogaster
Outline: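 Drosophila S3 cells in medium with 5% FCS receive library compounds at […] (46 μM to 3 nM, 1:5 steps). Droplets are induced with 400 μM oleic acid on fatty-acid-free BSA. After 18 h, cells are fixed and stained with BODIPY 493/503 (lipid) and CellTracker Red CMTPX (cell count), then read by 488 nm laser scanning. Lipid signal is normalised to cell number; dose-response curves are fitted.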

## CCC/C=C/C/C=C/C=C/C=N/NN=O [TriacsinC]
  EC50: 0.09 µM
